A selection: hits, their analogues and other compounds. The true share with any hit is near 1.3%.
PP5 primary: PP5 (human) phosphatase inhibition. inhibition, % at 6.7 µM. hit rate 0.18% among 320,000. AID 1987. P53041. purified PP5c, OMFP substrate fluorescence;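 active = inhibition above the campaign's mean inhibition across all tested compounds plus 3 SD, cut at about 9.5% in these data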;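 note: 0% = DMSO only and 100% = 100 µM cantharidin control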
NR2E3 ag-1: human photoreceptor-specific nuclear receptor agonism; inhibition of corepressor binding, % at 3.98 µM; Q9Y5X4; CHO-S Gal4-NCOR/VP16-NR2E3 two-hybrid, luciferase; hit rate 0.35% among 360,000;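 active = inhibition above the mean of all tested compounds plus 3 SD, cut at about 70% in these data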;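 note: 0% = DMSO with NR2E3 transfected cells and 100% = cells lacking NR2E3 construct; higher means lower luciferase signal from less NR2E3 corepressor binding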
Target sequence (Q9Y5X4 whole entry, looked up, the tested form may be a part): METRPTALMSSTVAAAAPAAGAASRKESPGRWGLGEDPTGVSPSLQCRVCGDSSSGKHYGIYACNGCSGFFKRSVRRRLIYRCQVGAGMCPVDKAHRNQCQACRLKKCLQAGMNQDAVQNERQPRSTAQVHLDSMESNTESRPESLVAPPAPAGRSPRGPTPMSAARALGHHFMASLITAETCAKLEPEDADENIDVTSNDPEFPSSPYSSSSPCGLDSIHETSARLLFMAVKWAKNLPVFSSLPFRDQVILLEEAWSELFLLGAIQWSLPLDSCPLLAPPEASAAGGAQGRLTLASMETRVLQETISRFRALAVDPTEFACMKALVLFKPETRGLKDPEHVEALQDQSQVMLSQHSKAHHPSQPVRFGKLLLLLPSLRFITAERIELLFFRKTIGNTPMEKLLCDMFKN
PP1 inh: counter-screen for PP5 inhibitors: inhibitors of human PP1-alpha; P62136; purified PP1alpha, OMFP fluorescence; inhibition, % at 6.7 µM; hit rate 0.9% among 320,000; AID 2235;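 active = inhibition above the mean inhibition of all tested compounds plus 3 SD, computed separately for each screening campaign, cut at about 15% in these data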
NR2E3 ag-2: NR2E3 (human) agonism; inhibition of corepressor binding, % at 4.78 µM; Q9Y5X4; GST-NR2E3/biotin-RetCOR TR-FRET, 1536-well; AID 2300; hit rate 0.12% among 320,000;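 active = percent inhibition above the cutoff of mean plus 3 SD of all tested compounds, set per screening campaign, cut at about 20% in these data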;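 note: 0% = DMSO wells and 100% = biotin wells as full block of FRET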
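System: GST-tagged NR2E3 plus biotinylated RetCOR corepressor; Amount: 1.35 nM GST-tagged NR2E3 final; Dosing: single nominal compound dose of 4.8 µM; Schedule: 5 h incubation at 4 °C; Technique: TR-FRET with europium anti-GST and streptavidin-D2, 340 nm excitation; Controls: biotin wells as high control, 0.6% DMSO wells as low control.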
NR2E3 ag conf: NR2E3 agonism confirmed in two-hybrid assay; shares compounds with NR2E3 ag-1; CHO-S mammalian two-hybrid NR2E3-NCOR, luciferase luminescence; AID 624378; inhibition, % at 3.98 µM; hit rate 51% among 2,300;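 active = average inhibition above a cutoff equal to the mean inhibition of all tested compounds plus one SD, cut at about 70% in these data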;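 note: 0% = DMSO in NR2E3 cells and 100% = DMSO in cells lacking NR2E3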
VP16 counter: counter-screen for NR2E3 agonists: GAL4-VP16 reporter inhibitors; AID 624379; shares compounds with NR2E3 ag-1; hit rate 29% among 2,300; inhibition, % at 3.98 µM; CHO-S GAL4-VP16 luciferase reporter, luminescence;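 active = mean inhibition above a cutoff equal to the average over all tested compounds plus one standard deviation, cut at about 70% in these data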;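 note: luciferase from a UAS reporter driven by GAL4-VP16 transactivation; 0% = DMSO with VP16-transfected cells and 100% = DMSO with cells lacking VP16; higher means less reporter light so more repression of VP16 activity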
Active calls of the source: *; x = no result shown.

SMILES	PP5 primary	NR2E3 ag-1	PP1 inh	NR2E3 ag-2	NR2E3 ag conf	VP16 counter
Cc1ccc(CNC(=O)c2ccc(N3CCC4(CC3)CC(c3cccc(Br)c3)=NO4)c([N+](=O)[O-])c2)cc1	2	8	13	3	x	x
O=C(CSc1nnc2c(Cl)cc(Cl)cn12)N1CCN(c2ccc(F)cc2)CC1	-1	-13	-4	2	x	x
O=C(CCc1ccccc1)c1nnc(-c2ccccc2)o1	-1	-3	-5	-1	x	x
C=CCOC(=O)C1=C(C)NC(SCC(=O)Nc2nccs2)=C(C#N)C1c1cccs1 (centres undefined)	3	-69	11	3	x	x
CCC(C(=O)NC1CCCC1)N(C(=O)c1snc(C(N)=O)c1N)c1ccc(OC)c(OC)c1 (centres undefined)	-1	-18	-2	8	x	x
COc1ccc(N2CCN(c3ncnc4scc(-c5ccc(C)cc5)c34)CC2)cc1	1	-12	5	-1	x	x
COc1ccc(C2C(C(=O)c3ccc(C)o3)=C(O)C(=O)N2Cc2cccnc2)cc1 (centres undefined)	1	-22	-1	11	x	x
Cc1cc(CNC(=O)c2cccc([N+](=O)[O-])c2C)c2ccccc2n1	0	49	-3	3	72*	59
COc1ccc(CNc2ccc(Br)cc2)cc1	-1	-35	-4	-1	x	x
CC(C)C[C@@H](CN1CCC[C@@H]1CN1C(=S)NC[C@@H]1Cc1ccc(O)cc1)N1C[C@H](Cc2ccc(O)cc2)N(CC2CCCCCC2)C1=S	x	24	x	x	x	x
Cc1ccccc1C(=O)NNC(=O)C(=O)N1CCCCC1	0	-4	3	2	x	x
CC[C@H]1O[C@H](C)CC2=C1C(=O)OC(C)(C)O2	x	-9	x	x	x	x
COc1ccc2[nH]c3c(c2c1)CCN1C(=O)C(CC(=O)NCCC2=CCCCC2)C[C@H](C(=O)N2CCCCC2)[C@@]31C (some centres undefined)	x	-14	x	x	x	x
Cc1cc(N2CCOCC2)nc(NCc2ccccc2)n1	3	53	2	3	53	60
Cc1nc2c(-c3ccc(Cl)cc3)c(C)[nH]n2c(=O)c1Cc1ccccc1	3	88*	6	1	99*	57
CC1(C)OC(=O)C2=C(C[C@@H](C3CCCCC3)O[C@H]2c2ccc(F)cc2)O1	x	-15	x	x	x	x
COc1ccc(S(=O)(=O)Nc2ccc(Cc3ccncc3)cc2)cc1OC	2	61	0	1	72*	67
Oc1ccccc1CNc1ccc2c(c1)OCCO2	0	-8	-2	-3	x	x
CC(=O)c1sc2nc(-c3cccs3)ccc2c1N	0	-46	8	2	x	x
CCc1cc(C(=O)NC2CCCN(Cc3ccccc3F)C2)n(C)n1 (centres undefined)	0	69	-2	-1	37	44
Cc1cc(=O)[nH]c(/N=C(\N)Nc2ccc(SC(F)F)cc2)n1	0	-32	-3	0	x	x
O=S(=O)(Nc1ccc(Cc2ccncc2)cc1)c1ccc(Cl)c(Cl)c1	4	24	8	4	x	x
O=C(O)CCC(=O)Nc1ccc(Sc2ccc([N+](=O)[O-])cc2)cc1	1	-17	1	1	x	x
CCOc1ccc(S(=O)(=O)NCCC(=O)NC2CCCCC2)cc1	3	27	-5	3	x	x
Cc1csc(NC(=O)c2ccc(Cn3nc(C)c(Br)c3C)o2)n1	3	78*	1	-2	73*	62
SMILES	PP5 primary	NR2E3 ag-1	PP1 inh	NR2E3 ag-2	NR2E3 ag conf	VP16 counter
COc1cc(NCCCCCCCN)c2ncccc2c1	4	5	1	6	x	x
O=S(=O)(c1ccc(Cl)cc1)N1CCN(c2ncnc3sccc23)CC1	x	95*	x	x	94*	72*
COc1cc(/C=N/N=C2\CC3CCC2(C)C3(C)C)ccc1O (centres undefined)	2	-8	-4	0	x	x
CN1CCc2c(sc(NC(=O)c3ccc([N+](=O)[O-])o3)c2C(N)=O)C1	1	57	-1	-5	49	40
Cc1ccc2nc(N3C(=O)CNC3=S)sc2c1	-1	49	1	5	-172	-190
O=C(NCc1ccccc1)c1ccc(S(=O)(=O)N2CCCc3ccccc32)cc1	1	2	-1	-4	x	x
N#Cc1ccc(-c2csc(NC(=O)c3ccc(N4C(=O)CCC4=O)cc3)n2)cc1	-1	-10	-1	3	x	x
CCOC(=O)C1CCN(C(=O)C2CCCN(S(=O)(=O)c3ccc(OCC)c(Cl)c3)C2)CC1 (centres undefined)	1	70	-6	-2	21	51

Screening data from PubChem BioAssay.
